This is a sample that favours compounds with a hit; in the whole collection about 5.2% have one here.
ZTA DNA inh = counter-screen for EBNA-1 inhibitors: inhibitors of Epstein-Barr virus ZTA; inhibition, % at 11 µM; ZTA-DNA binding, fluorescence polarization; P03206; 0.15% of 320,000 active; in the data active = inhibition above about 33%
Target sequence (P03206 whole entry, looked up): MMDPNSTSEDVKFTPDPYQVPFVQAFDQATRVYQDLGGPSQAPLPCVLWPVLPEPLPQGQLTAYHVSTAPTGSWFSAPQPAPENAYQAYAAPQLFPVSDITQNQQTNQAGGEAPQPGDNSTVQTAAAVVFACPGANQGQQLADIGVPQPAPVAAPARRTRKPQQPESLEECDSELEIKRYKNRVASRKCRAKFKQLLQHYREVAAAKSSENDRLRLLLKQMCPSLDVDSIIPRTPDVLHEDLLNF
EBNA-1 inh = blocks EBNA-1 binding to DNA; EBNA-1 DNA binding, fluorescence polarization; inhibition, % at 14.8 µM; 0.34% of 300,000 active; AID 1950; in the data active = inhibition above about 28%
ALR inh = inhibitors of human sulfhydryl oxidase ALR. purified ALR, DTT oxidation, H2O2 HRP-luminol luminescence. P55789. 3.8% of 290,000 active. inhibition, % (no concentration beside the values);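 active = mean replicate inhibition above about 79%, with every replicate also reaching it, limit read from the data; inconclusive = only one of the two criteria met; inactive = mean below limit and not every replicate reaching it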
Target sequence (P55789 whole entry, looked up): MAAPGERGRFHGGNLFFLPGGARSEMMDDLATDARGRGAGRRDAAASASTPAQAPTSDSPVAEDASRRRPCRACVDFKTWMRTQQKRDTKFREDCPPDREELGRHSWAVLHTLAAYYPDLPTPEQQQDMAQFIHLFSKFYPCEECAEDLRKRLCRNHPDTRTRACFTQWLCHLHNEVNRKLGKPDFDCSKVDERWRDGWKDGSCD
core dimer inh = blocks dimerization of HCV core protein | TR-FRET GST/Flag-core106 dimerization, 1536-well | inhibition, % at 5 µM | 0.33% of 300,000 active | AID 1899;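 active = inhibition above the mean of all tested compounds plus 3 SD, set per screening campaign, cut at about 45% in these data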
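Material: Tagged HCV core106 pair (GST and Flag) | Amount: GST-core106 13.5 nM, Flag-core106 17 nM | Medium: KF-containing HEPES buffer, pH 7.45, DTT, CHAPS, BSA | Reagent: Eu donor and XL665 acceptor anti-tag antibodies | Schedule: 4 h at 22.5 °C | Technique: Time-resolved FRET, ex 340 nm, em 617 and 671 nm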
M18AAP inhibitor = PfM18AAP enzyme inhibition; 1.2% of 290,000 active; inhibition, % at 7.35 µM; recombinant PfM18AAP, H-Glu-NHMec fluorogenic cleavage;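 active = inhibition above the campaign mean inhibition over all tested compounds plus 3 SD, cut at about 28% in these data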;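 also: 0% = plate median of test compound wells and 100% = 2 mM ZnCl2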
HCV NS3 hel inh = inhibitors of Hepatitis C virus NS3 helicase; NS3 helicase DNA unwinding, Cy5 molecular beacon fluorescence; inhibition, % at 10.9 µM; 0.56% of 290,000 active;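 active = inhibition above the mean of all tested compounds plus 3 SD, set per campaign, cut at about 35% in these data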;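 also: 0% = DMSO wells and 100% = thioflavine S control wells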
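System: NS3 helicase fragment of HCV / Schedule: 1 h at 25 °C / Control set: DMSO alone as 0% and 110 µM thioflavine S as 100% / Reagent: Cy5/quencher beacon DNA duplex and ATP to start / Technique: Cy5 fluorescence / Replication: singlicate / Evaluation: % inhibition of end-to-start signal ratio versus controls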
NS3 helicase cf = HCV NS3 helicase inhibition, confirmation assay; NS3 helicase DNA unwinding, Cy5 molecular beacon fluorescence; inhibition, % at 10.9 µM; shares compounds with HCV NS3 hel inh; 31% of 1,600 active; AID 1943;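 active = inhibition above the mean of all tested compounds plus 3 SD, cutoff set per campaign, cut at about 36% in these data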
FID counter trip = counter-screen for HCV NS3 helicase inhibitors: DNA intercalator displacement. DNA fluorescent intercalator displacement, fluorescence. shares compounds with HCV NS3 hel inh. inhibition, % at 7.9 µM. 4% of 1,600 active; in the data active = inhibition above about 37%;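 also: 0% = vehicle and 100% = reference compound; higher means more displacement of ethidium bromide from the DNA hairpin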
FID counter DR = DNA intercalator displacement in dose response. shares compounds with HCV NS3 hel inh. fluorescent intercalator displacement from DNA, fluorescence. IC50, µM. 120 tested, under 10 active; call rule not given here
Starred values were filed as active, the others as inactive; i = inactive; ? = inconclusive; nt = not tested or not shown.

SMILES	ZTA DNA inh	EBNA-1 inh	ALR inh	core dimer inh	M18AAP inhibitor	HCV NS3 hel inh	NS3 helicase cf	FID counter trip	others
Cc1cc(-c2csc(NC(=O)c3cc4ccccc4o3)n2)c(C)n1C	3	-4	6	74*	14	50*	25	16
O=C(CSc1ccc(-c2ccccc2)nn1)Nc1ccc2c(c1)OCCO2	6	2	-16	-7	8	-11	nt	nt
CCCCc1cc(=O)oc2cc(OCC(=O)N[C@@H](Cc3ccccc3)C(=O)O)ccc12	-2	-13	-12	-2	11	50*	24	-26
Nc1ccc(C(CC(=O)O)n2cccc2)cc1 (centres undefined)	4	5	0	0	14	52*	-28	6
CCc1nc(SCC(=O)Nc2ccc([N+](=O)[O-])cc2)n[nH]1	0	7	-2	7	-2	-5	nt	nt
CC(C)C(NC(=O)C(Cc1ccccc1)NC(=O)OCc1ccccc1)C(=O)O (centres undefined)	-1	-16	-2	1	6	5	nt	nt
COC(=O)c1ccc(OC(=O)CCc2cc(OC)c(OC)c(OC)c2)cc1	-1	4	0	2	2	9	nt	nt
CN(C)c1ccc(NC(=O)C2C3C=CC(C3)C2C(=O)O)cc1 (centres undefined)	nt	nt	99*	nt	55*	56*	30	14
CCOc1ccc(/C=C/C(=O)c2cc(Br)ccc(=O)c2O)cc1	15	2	96*	3	28	59*	77*	5	FID counter DR=>79
O=C(O)c1cc(-c2ccco2)nn1-c1cccc(Cl)c1	10	7	nt	11	5	48*	32	0
Cc1cccc(-c2nnc3n2N=C(c2ccccc2)CS3)c1	3	12	3	2	3	5	nt	nt
C#CCOc1ccc(/C=C2/C(=O)NN(c3ccc(F)cc3)C2=O)cc1OC	-1	-11	98*	7	3	39*	7	19
Cc1cccc(CSc2nnc(-c3ccco3)o2)c1	2	-7	-4	-3	5	-4	nt	nt
COc1ccc(S(=O)(=O)N2CCC(C(=O)NCc3cccnc3)CC2)cc1Cl	2	-4	-3	1	-6	-12	nt	nt
COc1ccc(-c2cnc(SCC(=O)Nc3nc(C(C)(C)C)cs3)n2Cc2ccco2)cc1	-26	-9	21	32	4	52*	-6	-27
O=C(O)c1cccc(NC(=S)N/N=C/c2ccccc2OCc2ccc(Br)cc2)c1	-6	27	11	31	27	42*	63*	4
O=C(CCCSc1ccccc1)Nc1nc(-c2ccco2)c(-c2ccco2)s1	-2	-3	0	7	9	92*	69*	18	FID counter DR=i
COc1ccc(/C=C2\SC(=S)N(CCC(=O)Nc3cccc(C(=O)O)c3)C2=O)cc1	21	1	2	-1	-7	39*	52*	7
CC(CCc1ccco1)NC(=O)CCc1nnc2ccc(NCc3ccc(Cl)cc3)nn12 (centres undefined)	4	-8	-5	5	-15	-3	nt	nt
COc1ccc(C(=O)NCCc2nnc3ccc(SCC(=O)N4CCCC4)nn23)cc1	-9	5	3	-9	-2	8	nt	nt
Cc1ccc(-c2csc(N/N=C/c3ccco3)n2)cc1	-9	-3	-2	2	18	46*	-11	13
CN1/C(=C\C(=O)c2cccnc2)C(C)(C)c2ccccc21	-8	2	17	6	0	-6	nt	nt

Bioassay records: PubChem BioAssay, several laboratories
